Series [1] has as its system Staphylococcus aureus. As to the kind of experiment: Antibacterial activity against Staphylococcus aureus ATCC 29213 by microbroth dilution method. The format is functional. The method in brief: (§1)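 Standard broth microdilution in Mueller-Hinton broth gave MICs. For the combination lines, enrofloxacin MIC was measured with the tested compound present at the stated concentration.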

The subject of series [2] is Staphylococcus aureus. As to the kind of experiment: Antibacterial activity against Staphylococcus aureus 8325-4 by microbroth dilution method. The format is functional. The essentials:
as §1

Series [3] concerns Staphylococcus aureus. As to the kind of experiment: Antibacterial activity against methicillin-resistant Staphylococcus aureus N315 by microbroth dilution method. The format is functional. The method in brief:
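MIC against methicillin-resistant S. aureus N315, determined by standard microbroth dilution in Mueller-Hinton broth.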

Series [4] relates to Staphylococcus aureus. Kind of series: Toxicity in Staphylococcus aureus 8325-4 assessed as inhibition of bacterial growth. The format is organism-based.
The subject of series [5] is Staphylococcus aureus. Kind of series: Inhibition of biofilm formation in Staphylococcus aureus 8325-4 after 24 hrs by microtiter plate assay. It is filed as functional, organism-based. As to conditions: for EC50: Staphylococcus aureus, 8325-4, 24 h. The method in brief: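 Static 96-well crystal-violet assay with S. aureus 8325-4. Inoculum came from an overnight BHI agar culture, suspended in 0.9% NaCl to McF 0.5, 5 μL per well into TS medium containing compounds as monosodium salts at […]. Plates ran 24 h at 37 °C. Wells were rinsed three times, stained with 1% crystal violet for 15 min and eluted with 96% ethanol. Read at A630, at least triplicate.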

Series [6] has as its system Staphylococcus aureus. Kind of series: Disruption of biofilm formation in Staphylococcus aureus 8325-4 after 24 hrs by microtiter plate assay. It is filed as functional, organism-based.
Series [7] has as its system Staphylococcus aureus. Kind of series: Antibacterial activity against methicillin-resistant Staphylococcus aureus N315 assessed as reduction of enrofloxacin MIC at 32 ug/ml by microbroth dilution method. It is filed as functional. The method in brief:
(§2)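 Standard microbroth dilution in Mueller-Hinton broth against methicillin-resistant S. aureus N315. The enrofloxacin MIC was determined with the test compound added to the broth.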
Background: Dilution methods test growth across graded concentrations, often in twofold steps.

In series [8] the test system is Staphylococcus aureus. As to the kind of experiment: Antibacterial activity against Staphylococcus aureus 8325-4 assessed as reduction of enrofloxacin MIC at 8 ug/ml by microbroth dilution method. It is filed as functional. The method in brief:
as §1

In series [9] the test system is Staphylococcus aureus. As to the kind of experiment: Antibacterial activity against Staphylococcus aureus 8325-4 assessed as reduction of enrofloxacin MIC at 1 ug/ml by microbroth dilution method. The format is functional. The essentials:
as §1

Series [10] relates to Staphylococcus aureus. Kind of series: Antibacterial activity against Staphylococcus aureus ATCC 29213 assessed as reduction of enrofloxacin MIC at 32 ug/ml by microbroth dilution method. The format is functional. The method in brief:
as §1

Series [11] deals with Staphylococcus aureus. As to the kind of experiment: Antibacterial activity against methicillin-resistant Staphylococcus aureus N315 assessed as reduction of enrofloxacin MIC at 1 ug/ml by microbroth dilution method. The format is functional. The method in brief: as §2
Series [12] concerns Staphylococcus aureus. As to the kind of experiment: Antibacterial activity against Staphylococcus aureus ATCC 29213 assessed as reduction of enrofloxacin MIC at 1 ug/ml by microbroth dilution method. It is filed as functional. The essentials: as §1
The test system of series [13] is Staphylococcus aureus. Kind of series: Inhibition of biofilm formation in Staphylococcus aureus 8325-4 at 8 mM after 24 hrs by microtiter plate assay in presence of glucose. It is filed as functional. As to conditions: 8325-4, 24 h. The essentials: (§3)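 Same static crystal-violet biofilm protocol as above, with 1% glucose added to the TS medium. S. aureus 8325-4 grew 24 h at 37 °C with the compound. Adherent cells were stained with crystal violet, eluted in ethanol and read at A630. Means come from three independent experiments.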

Series [14] deals with Staphylococcus aureus. As to the kind of experiment: Antibacterial activity against Staphylococcus aureus ATCC 29213 assessed as reduction of enrofloxacin MIC at 8 ug/ml by microbroth dilution method. The format is functional. The method in brief: as §1
For series [15], the system named is Staphylococcus aureus. As to the kind of experiment: Antibacterial activity against methicillin-resistant Staphylococcus aureus N315 assessed as reduction of enrofloxacin MIC at 8 ug/ml by microbroth dilution method. It is filed as functional. The method in brief:
as §2

In series [16] the test system is Staphylococcus aureus. As to the kind of experiment: Inhibition of biofilm formation in Staphylococcus aureus 8325-4 at […] after 24 hrs by microtiter plate assay in presence of glucose. It is filed as functional, organism-based. The method in brief: as §3
In series [17] the test system is Staphylococcus aureus. Kind of series: Antibacterial activity against Staphylococcus aureus 8325-4 assessed as reduction of enrofloxacin MIC at 32 ug/ml by microbroth dilution method. It is filed as functional. The method in brief: as §1

Values after ≈ are worked out from the molar mass of the structure shown. Active and inactive are the calls of the source.

What is called MIC is the smallest concentration in the dilution series that meets the test's criterion for growth inhibition. Broadly, the EC50 is the midpoint of the concentration-response curve. A high value points to lower potency in that assay. One may read the inhibition as the change of the read-out against control, counted positive when it falls.

For the molecule `CCN1CCN(c2cc3c(cc2F)c(=O)c(C(=O)O)cn3C2CC2)CC1` [ENROFLOXACIN], the figures for the MIC in series [1], in series [2] and in series [3] were 1 µg/mL (≈ 2.78 µM), 0.5 µg/mL (≈ 1.39 µM) and 2 µg/mL (≈ 5.56 µM), respectively.

Consider `COc1cc([C@H]2Oc3ccc([C@H]4Oc5cc(O)cc(O)c5C(=O)[C@@H]4O)cc3O[C@@H]2CO)ccc1O` [ISOSILYBIN A], for which, in series [4], the Activity entry is given as “Non-toxic”. In addition, in series [5], the MBIC turned out to be 124 µM and the response was half-maximal at 32 µg/mL (≈ 66.3 µM) (EC50). For the same molecule, in series [6], the outcome was inactive.

For the molecule `COc1cc([C@H]2Oc3ccc(-c4cc(=O)c5c(O)cc(O)cc5o4)cc3O[C@@H]2CO)ccc1O`, the Activity result in series [4] is “Non-toxic”. In series [5], this molecule came in with an MBIC of 64 µM and an EC50 of 16 µg/mL (≈ 34.5 µM). Also, the result in [6] was inactive.

As to `COc1cc([C@@H]2Oc3cc(-c4cc(=O)c5c(O)cc(O)cc5o4)ccc3O[C@H]2CO)ccc1O`, the MIC in series [7] came out at 0.5 µg/mL; in series [8], 0.0625 µg/mL; in series [9], 0.125 µg/mL; in [10] it was 0.0625 µg/mL; in [11], 1 µg/mL; in [12], 0.25 µg/mL. Also, the MIC in series [14] amounted to 0.0625 µg/mL; in [15], 0.5 µg/mL; in [17], 0.0625 µg/mL. In addition, the inhibition at 8000 µM in series [13] was found to be 80%. Also, the Activity result in series [4] is listed as “Non-toxic”. In addition, the MBIC in series [5] is 8 µM. This molecule had an EC50 in [5] of 2 µg/mL (≈ 4.31 µM). Further, the result in series [6] was inactive. Moreover, in series [16], the inhibition result is “Active”.

`COc1cc(C2Oc3cc(-c4cc(=O)c5c(O)cc(O)cc5o4)ccc3OC2CO)ccc1O` (racemic): the Activity entry in [4] is listed as “Non-toxic”. In series [5], the MBIC was determined as 32 µM and the EC50 was determined as 4 µg/mL (≈ 8.61 µM). Also, the result in series [6] was inactive.

With `COc1cc([C@H]2Oc3cc(-c4cc(=O)c5c(O)cc(O)cc5o4)ccc3O[C@@H]2CO)ccc1O` [HYDNOCARPIN], the Activity entry in [4] is recorded as “Non-toxic”. In series [5], this molecule came in with an MBIC of 64 µM and an EC50 of 16 µg/mL (≈ 34.5 µM). In series [6], the result was inactive.

Consider `COc1cc(C2Oc3c(O)cc(-c4cc(=O)c5c(O)cc(O)cc5o4)cc3C2CO)ccc1O` (stereo unspecified), for which the Activity result in series [4] was “Non-toxic”. For the same molecule, in [5], the MBIC was above 124 µM and it took 64 µg/mL (≈ 138 µM) to reach a half-maximal effect (EC50). Further, the outcome in [6] was inactive.

As for `COc1cc([C@H]2Oc3cc(-c4oc5cc(O)cc(O)c5c(=O)c4O)ccc3O[C@@H]2CO)ccc1O`, the Activity result in series [4] is given as “Non-toxic”. For the same molecule, in series [5], the MBIC came to 64 µM and the concentration giving a half-maximal response (EC50) came to 16 µg/mL (≈ 33.3 µM). Further, the result in series [6] was inactive.

With `COc1cc(C2Oc3cc([C@H]4Oc5cc(O)cc(O)c5C(=O)[C@@H]4O)ccc3OC2CO)ccc1O` (stereo partly specified) [SILIBININ], the Activity result in [4] is reported as “Non-toxic”. For the same molecule, in [5], the MBIC is above 124 µM and a half-maximal effect (EC50) was put at 64 µg/mL (≈ 133 µM). Moreover, the outcome in [6] was inactive.

These data come from ChEMBL document CHEMBL3600361, “Hydnocarpin-Type Flavonolignans: Semisynthesis and Inhibitory Effects on Staphylococcus aureus Biofilm Formation” (J Nat Prod, 2015).
